Source: ChEMBL document CHEMBL5724801, “EUbOPEN Chemogenomics Library - Multiplex” (2024)
Where “and” joins values, the source holds several entries; their conditions need not be identical. Identical values can stand only once.

Test system: HEK-293T
Assay: Multiplex assay against HEK293T
Type: toxicity, cell-based
Conditions: human
In short: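 Live cells carried four stains from seeding: Hoechst33342, BioTracker Green Microtubule Cytoskeleton Dye, MitoTracker Red and Annexin V Alexa Fluor 680. They were imaged on a CQ1 microscope at 37°C and 5% CO2 after compound addition. Using CellPathfinder machine-learning gating, cells were split into Hoechst high-intensity objects or normal cells, normal cells into healthy, pyknosed or fragmented nuclei, and pyknosed cells into mitotic or apoptotic; tubulin, mitochondrial-mass and membrane-permeability phenotypes are per cents of healthy-nucleus cells.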

[1] = 12 h, 1 µM, compound concentration 1 uM
[2] = 12 h, 10 µM, compound concentration 10 uM
[3] = 24 h, 1 µM, compound concentration 1 uM
[4] = 24 h, 10 µM, compound concentration 10 uM
[5] = 48 h, 1 µM, compound concentration 1 uM
[6] = 48 h, 10 µM, compound concentration 10 uM

CN(C)CCOc1ccc(/C(=C(/CCCO)c2ccccc2)c2ccc(O)cc2)cc1
Population Apoptotic (%) [1]: 11.33% and 11.76%
Population Fragmented Nuclei (%) [1]: 1.07% and 2.99%
Population Hoechst High Intensity Objects (%) [1]: 0%
Population Membrane Permeable-Phenotype (%) [1]: 0.91% and 0%
Population Mitochondria Different-Phenotype (%) [1]: 37.73% and 15.38%
Population Mitotic Cells (%) [1]: 88.67% and 88.24%
Population Normal (%) [1]: 100%
Population Pyknosed Nuclei (%) [1]: 40.11% and 81.44%
Total Cell Count [1]: 374 and 167
Population Apoptotic (%) [2]: 12.57% and 17.97%
Population Fragmented Nuclei (%) [2]: 0.31% and 2.14%
Population Hoechst High Intensity Objects (%) [2]: 0%
Population Membrane Permeable-Phenotype (%) [2]: 0%
Population Mitochondria Different-Phenotype (%) [2]: 37.01% and 22.22%
Population Mitotic Cells (%) [2]: 87.43% and 82.03%
Population Normal (%) [2]: 100%
Population Pyknosed Nuclei (%) [2]: 59.87% and 91.43%
Population Tubulin-Different-Phenotype (%) [2]: 44.09% and 66.67%
Total Cell Count [2]: 319 and 140
Population Apoptotic (%) [3]: 20.61% and 15.97%
Population Fragmented Nuclei (%) [3]: 0.56% and 3.01%
Population Healthy Nuclei (%) [3]: 68.54% and 25.3%
Population Hoechst High Intensity Objects (%) [3]: 0.37% and 0%
Population Membrane Permeable-Phenotype (%) [3]: 1.09% and 2.38%
Population Mitochondria Different-Phenotype (%) [3]: 18.85% and 28.57%
Population Mitotic Cells (%) [3]: 79.39% and 84.03%
Population Normal (%) [3]: 99.63% and 100%
Population Pyknosed Nuclei (%) [3]: 30.9% and 71.69%
Population Tubulin-Different-Phenotype (%) [3]: 22.68% and 21.43%
Population Apoptotic (%) [4]: 44.56% and 45.71%
Population Fragmented Nuclei (%) [4]: 1.1% and 3.91%
Population Hoechst High Intensity Objects (%) [4]: 0%
Population Membrane Permeable-Phenotype (%) [4]: 1.19% and 5.56%
Population Mitochondria Different-Phenotype (%) [4]: 45.83% and 33.33%
Population Mitotic Cells (%) [4]: 55.44% and 54.29%
Population Normal (%) [4]: 100%
Population Pyknosed Nuclei (%) [4]: 52.88% and 82.03%
Population Tubulin-Different-Phenotype (%) [4]: 79.76% and 72.22%
Total Cell Count [4]: 365 and 128
Population Apoptotic (%) [5]: 11.64% and 29.47%
Population Fragmented Nuclei (%) [5]: 1.39% and 0.98%
Population Healthy Nuclei (%) [5]: 85.94% and 52.45%
Population Hoechst High Intensity Objects (%) [5]: 0.26% and 0%
Population Membrane Permeable-Phenotype (%) [5]: 6.57% and 1.87%
Population Mitochondria Different-Phenotype (%) [5]: 21.52% and 41.12%
Population Mitotic Cells (%) [5]: 88.36% and 70.53%
Population Normal (%) [5]: 99.74% and 100%
Population Apoptotic (%) [6]: 39.36% and 66.67%
Population Fragmented Nuclei (%) [6]: 0.98% and 2.22%
Population Hoechst High Intensity Objects (%) [6]: 1.92% and 1.46%
Population Membrane Permeable-Phenotype (%) [6]: 1.57% and 0%
Population Mitochondria Different-Phenotype (%) [6]: 81.82% and 77.78%
Population Mitotic Cells (%) [6]: 60.64% and 33.33%
Population Normal (%) [6]: 98.08% and 98.54%
Population Pyknosed Nuclei (%) [6]: 36.72% and 77.78%
